# From ChEMBL document CHEMBL1127322, “Selective protection and relative importance of the carboxylic acid groups of zaragozic acid A for squalene synthase inhibition” (J Med Chem, 1994)
# Active and inactive are the calls of the source. No cut-off for these calls is given here.
# Key:
# Mus musculus [1] = assay: Tested in vivo for inhibition at a dose of 40 mg/kg, p.o. in oral mouse assay; Not active; assay type: functional, organism-based; parameters: dose 40 mg/kg
# Method in brief: (§1)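 Mice (22.5–27.5 g, six per group) received compound orally as a suspension in 5% emulphor. After 30 min they were given [5-³H]-mevalonolactone sc (0.5 μCi/animal) and were killed 30 min later. Livers were saponified and extracted with petroleum ether, and nonsaponifiable dpm was counted. Inhibition was calculated against incorporation in control animals.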
# Mus musculus [2] = assay: Tested in vivo for inhibition at a dose of 40 mg/kg, p.o. in oral mouse assay; assay type: functional; method in brief: as §1
# Mus musculus [3] = assay: Tested in vivo for inhibition at a dose of 24 mg/kg, p.o. in oral mouse assay; assay type: functional; method in brief: as §1
# Mus musculus [4] = assay: Effective dose required for 50 percent inhibition of mouse liver squalene synthase at a dose of 40 mg/kg, po
Compound,inhibition (Mus musculus [1]),inhibition in vivo at 40 mg/kg (Mus musculus [2]),other results
C=C(CCC12OC(C(=O)OCCC(C)C)C(O)(C(=O)O)C(C(=O)OC)(O1)[C@@H](OC(=O)/C=C/[C@@H](C)C[C@@H](C)CC)[C@H]2O)C(OC(C)=O)[C@H](C)Cc1ccccc1 (some centres undefined),inactive,,
C=C(CCC12OC(C(=O)OCCC(C)C)C(O)(C(=O)O)C(C(=O)O)(O1)[C@@H](OC(=O)/C=C/[C@@H](C)C[C@@H](C)CC)[C@H]2O)C(OC(C)=O)[C@H](C)Cc1ccccc1 (some centres undefined),,62%,
C=C(CCC12OC(C(=O)O)C(O)(C(=O)OC)C(C(=O)OC)(O1)[C@@H](OC(=O)/C=C/[C@@H](C)C[C@@H](C)CC)[C@H]2O)C(OC(C)=O)[C@H](C)Cc1ccccc1 (some centres undefined),inactive,,
C=C(CCC12OC(C(=O)O)C(O)(C(=O)OC)C(C(=O)O)(O1)[C@@H](OC(=O)/C=C/[C@@H](C)C[C@@H](C)CC)[C@H]2O)C(OC(C)=O)[C@H](C)Cc1ccccc1 (some centres undefined),,43%,
C=C(CCC12OC(C(=O)O)C(O)(C(=O)O)C(C(=O)OC)(O1)[C@@H](OC(=O)/C=C/[C@@H](C)C[C@@H](C)CC)[C@H]2O)C(OC(C)=O)[C@H](C)Cc1ccccc1 (some centres undefined),inactive,,
C=C(CCC12OC(C(=O)O)C(O)(C(=O)O)C(C(=O)O)(O1)[C@@H](OC(=O)/C=C/[C@@H](C)C[C@@H](C)CC)[C@H]2O)C(OC(C)=O)[C@H](C)Cc1ccccc1 (some centres undefined),,11%,
C=C(CCC12OC(C(=O)OCc3ccccc3)C(O)(C(=O)O)C(C(=O)O)(O1)[C@@H](OC(=O)/C=C/[C@@H](C)C[C@@H](C)CC)[C@H]2O)C(OC(C)=O)[C@H](C)Cc1ccccc1 (some centres undefined),,,inhibition in vivo at 24 mg/kg (Mus musculus [3]): 36%
C=C(CCC12OC(C(=O)OC)C(O)(C(=O)O)C(C(=O)O)(O1)[C@@H](OC(=O)/C=C/[C@@H](C)C[C@@H](C)CC)[C@H]2O)C(OC(C)=O)[C@H](C)Cc1ccccc1 (some centres undefined),,,inhibition in vivo at 24 mg/kg (Mus musculus [3]): 32%
C=C(CCC12OC(C(=O)OCCC(C)C)C(O)(C(=O)OC)C(C(=O)O)(O1)[C@@H](OC(=O)/C=C/[C@@H](C)C[C@@H](C)CC)[C@H]2O)C(OC(C)=O)[C@H](C)Cc1ccccc1 (some centres undefined),,,ED50 (Mus musculus [4]): 18 mg/kg
